Data: ChEMBL document CHEMBL4689842, “EUbOPEN Chemogenomics Library wave 1” (2021)
Where “and” joins values, the source holds several entries; their conditions need not be identical. Equal values may be shown once.

Tests used:
Assay type in all cases: toxicity, cell-based
U2OS [1] = experiment: Multiplex assay against U2OS; conditions: human, 1 µM, compound concentration 1 uM
Summary of the method: (§1)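 Live cells were stained at seeding with Hoechst33342, BioTracker Green Microtubule Cytoskeleton Dye, MitoTracker Red and Annexin V Alexa Fluor 680, then imaged on a CQ1 microscope at 37°C and 5% CO2 after compound addition. CellPathfinder machine-learning gating split cells into Hoechst high-intensity objects or normal cells. Normal cells were split into healthy, pyknosed or fragmented nuclei, and pyknosed cells into mitotic or apoptotic. Tubulin, mitochondrial-mass and membrane-permeability phenotypes are per cents of healthy-nucleus cells.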

U2OS [2] = experiment: Incucyte cell viability with U2OS; conditions: human, 10 µM, compound concentration 10 uM; further: filed as whole numbers so only -1 and 0 and 1 occur
HEK-293T = experiment: Incucyte cell viability with HEK293T; conditions: human, 10 µM, compound concentration 10 uM; further: filed as whole numbers so only -1 and 0 and 1 occur
Fibroblast [3] = experiment: Multiplex assay against human fibroblast; conditions: 1 µM, compound concentration 1 uM; summary of the method: as §1
Fibroblast [4] = experiment: Incucyte cell viability with human fibroblast; conditions: 10 µM, compound concentration 10 uM; further: filed as whole numbers so only -1 and 0 and 1 occur
[5] = 0 h, replicate number 1, timepoint 0 hours
[6] = 6 h, replicate number 1, timepoint 6 hours
[7] = 12 h, replicate number 1, timepoint 12 hours
[8] = 18 h, replicate number 1, timepoint 18 hours
[9] = 24 h, replicate number 1, timepoint 24 hours
[10] = 0 h, replicate number 2, timepoint 0 hours
[11] = 6 h, replicate number 2, timepoint 6 hours
[12] = 12 h, replicate number 2, timepoint 12 hours
[13] = 18 h, replicate number 2, timepoint 18 hours
[14] = 24 h, replicate number 2, timepoint 24 hours

CS(=O)(=O)N1CCN(Cc2cc3nc(-c4cccc5[nH]ncc45)nc(N4CCOCC4)c3s2)CC1 [PICTILISIB]
Population Apoptotic (%) (U2OS [1]; 12 h, replicate 1): 69% and 53%
Population Fragmented Nuclei (%) (U2OS [1]; 12 h, replicate 1): 22% and 12%
Population Healthy Nuclei (%) (U2OS [1]; 12 h, replicate 1): 35% and 77%
Population Hoechst High Intensity Objects (%) (U2OS [1]; 12 h, replicate 1): 4%
Population Membrane Permeable-Phenotype (%) (U2OS [1]; 12 h, replicate 1): 47% and 40%
Population Mitotic Cells (%) (U2OS [1]; 12 h, replicate 1): 30% and 46%
Population Normal (%) (U2OS [1]; 12 h, replicate 1): 95% and 96%
Population Tubulin-Different-Phenotype (%) (U2OS [1]; 12 h, replicate 1): 100% and 49%
Total Cell Count (U2OS [1]; 12 h, replicate 1): 150 and 194
Population Apoptotic (%) (U2OS [1]; 12 h, replicate 2): 74% and 45%
Population Fragmented Nuclei (%) (U2OS [1]; 12 h, replicate 2): 13%
Population Healthy Nuclei (%) (U2OS [1]; 12 h, replicate 2): 26% and 78%
Population Hoechst High Intensity Objects (%) (U2OS [1]; 12 h, replicate 2): 24% and 14%
Population Membrane Permeable-Phenotype (%) (U2OS [1]; 12 h, replicate 2): 55% and 27%
Population Mitotic Cells (%) (U2OS [1]; 12 h, replicate 2): 25% and 54%
Population Normal (%) (U2OS [1]; 12 h, replicate 2): 75% and 86%
Total Cell Count (U2OS [1]; 12 h, replicate 2): 91
Population Apoptotic (%) (U2OS [1]; 24 h, replicate 1): 91% and 73%
Population Fragmented Nuclei (%) (U2OS [1]; 24 h, replicate 1): 16% and 11%
Population Membrane Permeable-Phenotype (%) (U2OS [1]; 24 h, replicate 1): 84% and 29%
Population Normal (%) (U2OS [1]; 24 h, replicate 1): 77% and 97%
Total Cell Count (U2OS [1]; 24 h, replicate 1): 190 and 175
Population Apoptotic (%) (U2OS [1]; 24 h, replicate 2): 94% and 86%
Population Fragmented Nuclei (%) (U2OS [1]; 24 h, replicate 2): 21% and 13%
Population Healthy Nuclei (%) (U2OS [1]; 24 h, replicate 2): 28% and 75%
Population Hoechst High Intensity Objects (%) (U2OS [1]; 24 h, replicate 2): 23% and 10%
Population Mitotic Cells (%) (U2OS [1]; 24 h, replicate 2): 5% and 13%
Population Normal (%) (U2OS [1]; 24 h, replicate 2): 76% and 89%
Total Cell Count (U2OS [1]; 24 h, replicate 2): 159 and 98
Growth Rate (U2OS [2]; [5]): 0
Growth Rate (U2OS [2]; [6]): 0
Growth Rate (U2OS [2]; [7]): 0
Growth Rate (U2OS [2]; [8]): 0
Growth Rate (U2OS [2]; [9]): 0
Growth Rate (HEK-293T; [6]): 0
Growth Rate (HEK-293T; [7]): 0
Growth Rate (HEK-293T; [8]): 0
Growth Rate (HEK-293T; [9]): 0
Population Apoptotic (%) (Fibroblast [3]; 12 h, replicate 1): 64% and 41%
Population Fragmented Nuclei (%) (Fibroblast [3]; 12 h, replicate 1): 35% and 14%
Population Healthy Nuclei (%) (Fibroblast [3]; 12 h, replicate 1): 45% and 47%
Population Membrane Permeable-Phenotype (%) (Fibroblast [3]; 12 h, replicate 1): 5% and 11%
Population Mitochondria Different-Phenotype (%) (Fibroblast [3]; 12 h, replicate 1): 11% and 25%
Population Mitotic Cells (%) (Fibroblast [3]; 12 h, replicate 1): 35% and 58%
Population Normal (%) (Fibroblast [3]; 12 h, replicate 1): 83% and 50%
Population Pyknosed Nuclei (%) (Fibroblast [3]; 12 h, replicate 1): 18% and 37%
Total Cell Count (Fibroblast [3]; 12 h, replicate 1): 234 and 214
Population Apoptotic (%) (Fibroblast [3]; 12 h, replicate 2): 80% and 35%
Population Fragmented Nuclei (%) (Fibroblast [3]; 12 h, replicate 2): 72% and 48%
Population Healthy Nuclei (%) (Fibroblast [3]; 12 h, replicate 2): 18% and 22%
Population Hoechst High Intensity Objects (%) (Fibroblast [3]; 12 h, replicate 2): 38% and 35%
Population Membrane Permeable-Phenotype (%) (Fibroblast [3]; 12 h, replicate 2): 18% and 9%
Population Normal (%) (Fibroblast [3]; 12 h, replicate 2): 61% and 64%
Total Cell Count (Fibroblast [3]; 12 h, replicate 2): 94 and 76
Population Apoptotic (%) (Fibroblast [3]; 24 h, replicate 1): 65% and 68%
Population Fragmented Nuclei (%) (Fibroblast [3]; 24 h, replicate 1): 38% and 24%
Population Healthy Nuclei (%) (Fibroblast [3]; 24 h, replicate 1): 49% and 38%
Population Hoechst High Intensity Objects (%) (Fibroblast [3]; 24 h, replicate 1): 21% and 44%
Population Membrane Permeable-Phenotype (%) (Fibroblast [3]; 24 h, replicate 1): 4% and 2%
Population Mitotic Cells (%) (Fibroblast [3]; 24 h, replicate 1): 34% and 31%
Population Normal (%) (Fibroblast [3]; 24 h, replicate 1): 78% and 55%
Total Cell Count (Fibroblast [3]; 24 h, replicate 1): 258 and 181
Population Apoptotic (%) (Fibroblast [3]; 24 h, replicate 2): 80% and 73%
Population Fragmented Nuclei (%) (Fibroblast [3]; 24 h, replicate 2): 63% and 56%
Population Healthy Nuclei (%) (Fibroblast [3]; 24 h, replicate 2): 25% and 9%
Population Hoechst High Intensity Objects (%) (Fibroblast [3]; 24 h, replicate 2): 36% and 43%
Population Mitotic Cells (%) (Fibroblast [3]; 24 h, replicate 2): 20% and 26%
Population Normal (%) (Fibroblast [3]; 24 h, replicate 2): 63% and 56%
Population Tubulin-Different-Phenotype (%) (Fibroblast [3]; 24 h, replicate 2): 27% and 50%
Total Cell Count (Fibroblast [3]; 24 h, replicate 2): 69 and 78
Growth Rate (Fibroblast [4]; [10]): 1
Growth Rate (Fibroblast [4]; [6]): 0
Growth Rate (Fibroblast [4]; [7]): 0
Growth Rate (Fibroblast [4]; [8]): 0
Growth Rate (Fibroblast [4]; [9]): 0

CC(C)Oc1ccc(-c2nn([C@@H](C)c3oc4ccc(F)cc4c(=O)c3-c3cccc(F)c3)c3ncnc(N)c23)cc1F [UMBRALISIB]
Growth Rate (U2OS [2]; [5]): 0
Growth Rate (U2OS [2]; [6]): 0
Growth Rate (U2OS [2]; [11]): 1
Growth Rate (U2OS [2]; [7]): 0
Growth Rate (U2OS [2]; [12]): 1
Growth Rate (U2OS [2]; [8]): 0
Growth Rate (U2OS [2]; [13]): 1
Growth Rate (U2OS [2]; [9]): 0
Growth Rate (U2OS [2]; [14]): 1
Growth Rate (HEK-293T; [5]): 1
Growth Rate (HEK-293T; [10]): 0
Growth Rate (HEK-293T; [6]): 0
Growth Rate (HEK-293T; [7]): 0
Growth Rate (HEK-293T; [8]): 0
Growth Rate (HEK-293T; [9]): 0
Growth Rate (Fibroblast [4]; [6]): 1
Growth Rate (Fibroblast [4]; [11]): 0
Growth Rate (Fibroblast [4]; [7]): 1
Growth Rate (Fibroblast [4]; [12]): 0
Growth Rate (Fibroblast [4]; [8]): 1
Growth Rate (Fibroblast [4]; [9]): 1

Nc1nc(NCc2ccccc2)nc(-c2cccc(CO)c2)n1 [ZINC32547799]
Growth Rate (U2OS [2]; [5]): 0
Growth Rate (U2OS [2]; [11]): 0
Growth Rate (U2OS [2]; [7]): 1
Growth Rate (U2OS [2]; [8]): 1
Growth Rate (U2OS [2]; [9]): 1
Growth Rate (HEK-293T; [5]): 0
Growth Rate (HEK-293T; [6]): 0
Growth Rate (HEK-293T; [7]): 0
Growth Rate (HEK-293T; [8]): 0
Growth Rate (HEK-293T; [9]): 0
Growth Rate (Fibroblast [4]; [5]): 0
Growth Rate (Fibroblast [4]; [6]): 0
Growth Rate (Fibroblast [4]; [7]): 0
Growth Rate (Fibroblast [4]; [12]): 1
Growth Rate (Fibroblast [4]; [8]): 0
Growth Rate (Fibroblast [4]; [9]): 0
Growth Rate (Fibroblast [4]; [14]): 1

Nc1nc(NCCc2ccc(O)cc2)nc2nc(-c3ccco3)nn12 [ZM-241385]
Growth Rate (U2OS [2]; [10]): 0
Growth Rate (U2OS [2]; [6]): 0
Growth Rate (U2OS [2]; [7]): 0
Growth Rate (U2OS [2]; [12]): 1
Growth Rate (U2OS [2]; [8]): 0
Growth Rate (U2OS [2]; [13]): 1
Growth Rate (U2OS [2]; [9]): 0
Growth Rate (U2OS [2]; [14]): 1
Growth Rate (HEK-293T; [5]): 1
Growth Rate (HEK-293T; [10]): 0
Growth Rate (HEK-293T; [6]): 0
Growth Rate (HEK-293T; [7]): 0
Growth Rate (HEK-293T; [8]): 0
Growth Rate (HEK-293T; [9]): 0
Growth Rate (Fibroblast [4]; [5]): 0
Growth Rate (Fibroblast [4]; [10]): 1
Growth Rate (Fibroblast [4]; [11]): 0
Growth Rate (Fibroblast [4]; [7]): 1
Growth Rate (Fibroblast [4]; [12]): 0
Growth Rate (Fibroblast [4]; [8]): 1
Growth Rate (Fibroblast [4]; [13]): 0
Growth Rate (Fibroblast [4]; [9]): 1
